Test results from paper PMC5116011 (The Journal of antibiotics, 2016).
Converted amounts (≈) assume the structure as drawn. Where two headings read alike, the source gives them in different places.

Tests used:
S. aureus NRS 70 (MRSA) = assay: MIC, microbroth dilution in Mueller-Hinton broth; assay type: cell-based; conditions: Staphylococcus aureus, MRSA|NRS70, read-out: MIC MRSA
Outline: (§1)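 CLSI broth microdilution in cation-adjusted Mueller-Hinton broth. Inocula were grown from MH agar colonies in MH broth, with a final inoculum of 10^5 CFU/ml. Test compound final range was 200–0.2 µg/ml, incubated 37°C for 18–20 h. MIC was the lowest concentration preventing visible growth. Runs were at least duplicate, and the mean MIC was reported.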

B. subtilis ATCC23857 = assay: MIC, microbroth dilution in Mueller-Hinton broth; assay type: cell-based; conditions: Bacillus subtilis, ATCC23857, read-out: MIC BS
Outline: as §1

P. mirabilis ATCC 25933 = assay: MIC, microbroth dilution in Mueller-Hinton broth; assay type: cell-based; conditions: Proteus mirabilis, ATCC25933, read-out: MIC PM
[1] = test system: E. coli ATCC 35218 (Low-level TEM-1); assay: MIC with and without clavulanic acid; assay type: cell-based; conditions: with clavulanic acid (6 µg/ml)
Outline: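 Mueller-Hinton broth microdilution per CLSI, run in parallel without and with the β-lactamase inhibitor clavulanic acid (6 µg/ml). MH-broth-grown inoculum was at 10^5 CFU/ml final, with test compound at 200–0.2 µg/ml final. Incubation was 37°C, 18–20 h, and the visible-growth endpoint was read. At least duplicate determinations; the mean MIC was reported.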

[2] = Relative binding affinity; assay type: physicochemical
Outline: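 Chelator:Fe(III) stoichiometry was found by the continuous variation method. The apparent iron constant came from the drop in 460 nm absorbance of the preformed test compound–Fe(III) complex as EDTA concentration was raised. pM was calculated as –log free [Fe3+].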

E. coli BW25113 = assay: MIC, microbroth dilution in Mueller-Hinton broth; assay type: cell-based, Escherichia coli
S. pyogenes ATCC700294 = assay: MIC, microbroth dilution in Mueller-Hinton broth; assay type: cell-based; conditions: Streptococcus pyogenes, ATCC700294, read-out: MIC SPy
Outline: as §1

B. anthracis sterne = assay: microbe, parasite or virus in culture; assay type: cell-based; conditions: Bacillus anthracis, read-out: MIC BA
[3] = test system: E. coli BW25113 ΔampC derivative JW4111-2; assay type: cell-based, Escherichia coli
[4] = test system: E. coli BW25113 ΔtolC derivative JW5503-1; assay: MIC, microbroth dilution in Mueller-Hinton broth; assay type: cell-based, Escherichia coli; conditions: for MIC: Escherichia coli
[5] = test system: S. aureus -ATCC29213 (MSSA); assay: MIC, microbroth dilution in Mueller-Hinton broth; assay type: cell-based; conditions: Staphylococcus aureus, read-out: MIC MSSA
Outline: as §1

P. vulgaris ATCC 33420 = assay: MIC, microbroth dilution in Mueller-Hinton broth; assay type: cell-based; conditions: Proteus vulgaris, ATCC33420, read-out: MIC PV
S. pneumoniae R6 = assay: MIC, microbroth dilution in Mueller-Hinton broth; assay type: cell-based; conditions: Streptococcus pneumoniae, R6, read-out: MIC SP
Outline: as §1

E. faecalis ATCC33186 = assay: MIC, microbroth dilution in Mueller-Hinton broth; assay type: cell-based; conditions: Enterococcus faecalis, ATCC33186, read-out: MIC EF
Outline: as §1

P. aeruginosa PA01 = assay: MIC, microbroth dilution in Mueller-Hinton broth; assay type: cell-based, Pseudomonas aeruginosa; conditions: for MIC: Pseudomonas aeruginosa

Compound: CC1(C)SC2C(NC(=O)C(NC(=O)C3=C(O)C(Cc4ccsc4)NC3=O)c3ccccc3)C(=O)N2C1C(=O)O (stereo not shown) [Compound 2916]
- MIC (S. aureus NRS 70 (MRSA)): 50 µg/mL (≈ 87.6 µM)
- MIC (B. subtilis ATCC23857): 1.56 µg/mL (≈ 2.73 µM)
- MIC (P. mirabilis ATCC 25933): 6.25 µg/mL (≈ 11 µM)
- MIC ATCC 35218 (Low-level TEM-1) + CLV [1]: 25 µg/mL
- pM (–log [Fe^3+]) ([2]; 10^−5 M total iron chelator and 10^−6 M total Fe^3+ at pH 7.4): 20.3
- apparent binding constant (Kd, app) for iron (III) ([2]; EDTA competition, MeOH:Tris buffer, pH 7.4 (98:2), 3:1 complex): 0.55 × 10^−29 M^3
- MIC EC MH+BP/CCCP (E. coli BW25113; E. coli BW25113, MH broth with 30 µg/ml 2,2′-bipyridyl and 50 µg/ml CCCP): 12.5 µg/mL (≈ 21.9 µM)
- MIC EC + (E. coli BW25113; E. coli BW25113, with clavulanic acid (6µg/ml)): 12.5 µg/mL
- MIC (E. coli BW25113; Escherichia coli, BW25113, read-out: MIC EC, E. coli BW25113, Mueller-Hinton broth (Table 2)): 50 µg/mL (≈ 87.6 µM)
- MIC (S. pyogenes ATCC700294): 0.39 µg/mL (≈ 0.683 µM)
- MIC (B. anthracis sterne): 1.56 µg/mL (≈ 2.73 µM)
- MIC ([3]; Escherichia coli, BW25113, read-out: MIC ECΔampC −): 6.25 µg/mL (≈ 11 µM)
- MIC ECΔampC + ([3]; {}): 3.13 µg/mL
- MIC ([4]; BW25113, read-out: MIC ECΔtolC): 1.56 µg/mL (≈ 2.73 µM)
- MIC ([4]; BW25113, read-out: MIC ECΔtolC MH): 1.56 µg/mL (≈ 2.73 µM)
- MIC ([4]; BW25113, read-out: MIC ECΔtolC MH+BP): 1.56 µg/mL (≈ 2.73 µM)
- MIC ECΔtolC MH+BP/CCCP ([4]; {}): 0.78 µg/mL (≈ 1.37 µM)
- MIC ECΔtolC MH+CCCP ([4]; {}): 0.78 µg/mL (≈ 1.37 µM)
- MIC [5]: < 0.2 µg/mL
- MIC (P. vulgaris ATCC 33420): 6.25 µg/mL (≈ 11 µM)
- MIC (S. pneumoniae R6): < 0.2 µg/mL
- MIC (E. faecalis ATCC33186): 25 µg/mL (≈ 43.8 µM)
- MIC PA MH+BP/CCCP (P. aeruginosa PA01; P. aeruginosa PA01, MH broth with 30 µg/ml 2,2′-bipyridyl and 50 µg/ml CCCP): 6.25 µg/mL (≈ 11 µM)
- MIC PA + (P. aeruginosa PA01; P. aeruginosa PA01, with clavulanic acid (6µg/ml)): 6.25 µg/mL
- MIC (P. aeruginosa PA01; PA01, read-out: MIC PA): 25 µg/mL (≈ 43.8 µM)
- MIC (P. aeruginosa PA01; PA01, read-out: MIC PA MH): 25 µg/mL (≈ 43.8 µM)
- MIC (P. aeruginosa PA01; PA01, read-out: MIC PA MH+BP): 25 µg/mL (≈ 43.8 µM)
- MIC (P. aeruginosa PA01; PA01, read-out: MIC PA MH+CCCP): 12.5 µg/mL (≈ 21.9 µM)
